Assay results: ChEMBL document CHEMBL1146056, “Microwave-accelerated synthesis of P1'-extended HIV-1 protease inhibitors encompassing a tertiary alcohol in the transition-state mimicking scaffold” (J Med Chem, 2006)
One block for each molecule: values may come before it.

Assays:
[1] = biological target: Human immunodeficiency virus type 1 protease (Human immunodeficiency virus 1, UniProt Q72874); test: Inhibition of HIV1 protease
[2] = tested on: Human immunodeficiency virus 1; test: Antiviral activity against HIV1 in MT4 cells; type: functional, organism-based; settings: Human immunodeficiency virus 1, MT4
How it was run: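 HIV-1-infected MT4 cells; antiviral activity reported as EC50 (µM).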

[3] = tested on: MT4; test: Cytotoxicity against MT4 cells; type: functional; settings: Homo sapiens
How it was run: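 Cytotoxicity reported as CC50 (µM).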

[4] = Permeability in Caco-2 cells at 10 uM; type: ADME, cell-based; settings: human, read-out: permeability
How it was run: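 Caco-2 cell monolayer; membrane permeation expressed as apparent permeability Papp (10^-6 cm/s).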

[5] = Intrinsic clearance in human liver microsome at 2 uM; type: ADME; settings: liver microsomes
How it was run: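 Stability in liver microsome homogenate, expressed as intrinsic clearance (Clint, µL/min/mg).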

Structure (SMILES): COC(=O)N[C@H](C(=O)NN(Cc1cccc(C#Cc2cccnc2)c1)C[C@@](O)(Cc1ccccc1)C(=O)N[C@H]1c2ccccc2C[C@H]1O)C(C)(C)C
Ki [1]: 18 nM
EC50 [2]: > 10000 nM
CC50 [3]: > 10000 nM

EC50 [2]: 1100 nM
Structure (SMILES): COC(=O)N[C@H](C(=O)NN(Cc1ccc(Br)cc1)C[C@@](O)(Cc1ccccc1)C(=O)N[C@H]1c2ccccc2C[C@H]1O)C(C)(C)C
CC50 [3]: > 10000 nM

EC50 [2]: 700 nM
Structure (SMILES): COC(=O)N[C@H](C(=O)NN(Cc1ccc(-c2ccccc2)cc1)C[C@@](O)(Cc1ccccc1)C(=O)N[C@H]1c2ccccc2C[C@H]1O)C(C)(C)C
CC50 [3]: > 10000 nM

Structure (SMILES): COC(=O)N[C@H](C(=O)NN(Cc1cccc(Br)c1)C[C@@](O)(Cc1ccccc1)C(=O)N[C@H]1c2ccccc2C[C@H]1O)C(C)(C)C
Ki [1]: 18 nM
EC50 [2]: 3300 nM
CC50 [3]: > 10000 nM

Structure (SMILES): COC(=O)N[C@H](C(=O)NN(Cc1ccc(-c2ccc3c(c2)OCO3)cc1)C[C@@](O)(Cc1ccccc1)C(=O)N[C@H]1c2ccccc2C[C@H]1O)C(C)(C)C
Ki [1]: 11 nM
EC50 [2]: 1000 nM
CC50 [3]: > 10000 nM

Structure (SMILES): COC(=O)N[C@H](C(=O)NN(Cc1cccc(/C=C/c2ccccc2)c1)C[C@@](O)(Cc1ccccc1)C(=O)N[C@H]1c2ccccc2C[C@H]1O)C(C)(C)C
Ki [1]: 14 nM
EC50 [2]: > 10000 nM
CC50 [3]: > 10000 nM

EC50 [2]: 180 nM
Papp at 10 µM [4]: 33 ×10⁻⁶ cm/s
microsomal CLint at 2 µM [5]: 154 µL/min/mg
Structure (SMILES): COC(=O)N[C@H](C(=O)NN(Cc1ccc(-c2cccnc2)cc1)C[C@@](O)(Cc1ccccc1)C(=O)N[C@H]1c2ccccc2C[C@H]1O)C(C)(C)C
CC50 [3]: > 10000 nM

EC50 [2]: > 10000 nM
Structure (SMILES): COC(=O)N[C@H](C(=O)NN(Cc1ccc(/C=C/c2ccccc2)cc1)C[C@@](O)(Cc1ccccc1)C(=O)N[C@H]1c2ccccc2C[C@H]1O)C(C)(C)C
CC50 [3]: > 10000 nM

Structure (SMILES): COC(=O)N[C@H](C(=O)NN(Cc1ccc(C#Cc2cccnc2)cc1)C[C@@](O)(Cc1ccccc1)C(=O)N[C@H]1c2ccccc2C[C@H]1O)C(C)(C)C
Ki [1]: 7.8 nM
EC50 [2]: 750 nM
CC50 [3]: > 10000 nM

Structure (SMILES): COC(=O)N[C@H](C(=O)NN(Cc1ccc(-c2cnccn2)cc1)C[C@@](O)(Cc1ccccc1)C(=O)N[C@H]1c2ccccc2C[C@H]1O)C(C)(C)C
Ki [1]: 2.1 nM
EC50 [2]: 1000 nM
CC50 [3]: 7800 nM

Structure (SMILES): COC(=O)N[C@H](C(=O)NN(Cc1cccc(-c2ccccn2)c1)C[C@@](O)(Cc1ccccc1)C(=O)N[C@H]1c2ccccc2C[C@H]1O)C(C)(C)C
Ki [1]: 15 nM
EC50 [2]: > 10000 nM
CC50 [3]: 4400 nM

Structure (SMILES): COC(=O)N[C@H](C(=O)NN(Cc1cccc(-c2cccnc2)c1)C[C@@](O)(Cc1ccccc1)C(=O)N[C@H]1c2ccccc2C[C@H]1O)C(C)(C)C
Ki [1]: 12 nM
EC50 [2]: > 10000 nM
CC50 [3]: 6800 nM
Papp at 10 µM [4]: 11 ×10⁻⁶ cm/s
microsomal CLint at 2 µM [5]: 190 µL/min/mg

EC50 [2]: 220 nM
Structure (SMILES): COC(=O)N[C@H](C(=O)NN(Cc1ccc(-c2ccncc2)cc1)C[C@@](O)(Cc1ccccc1)C(=O)N[C@H]1c2ccccc2C[C@H]1O)C(C)(C)C
CC50 [3]: > 10000 nM

EC50 [2]: > 10000 nM
Structure (SMILES): COC(=O)N[C@H](C(=O)NN(Cc1ccc(-c2cc3ccccc3s2)cc1)C[C@@](O)(Cc1ccccc1)C(=O)N[C@H]1c2ccccc2C[C@H]1O)C(C)(C)C
CC50 [3]: > 10000 nM

EC50 [2]: 900 nM
Structure (SMILES): COC(=O)N[C@H](C(=O)NN(Cc1ccc(-c2ccccn2)cc1)C[C@@](O)(Cc1ccccc1)C(=O)N[C@H]1c2ccccc2C[C@H]1O)C(C)(C)C
CC50 [3]: > 10000 nM

Structure (SMILES): COC(=O)N[C@H](C(=O)NN(Cc1cccc(C#Cc2ccccn2)c1)C[C@@](O)(Cc1ccccc1)C(=O)N[C@H]1c2ccccc2C[C@H]1O)C(C)(C)C
Ki [1]: 22 nM
EC50 [2]: > 10000 nM
CC50 [3]: > 10000 nM

Structure (SMILES): COC(=O)N[C@H](C(=O)NN(Cc1ccc(-c2c(C)noc2C)cc1)C[C@@](O)(Cc1ccccc1)C(=O)N[C@H]1c2ccccc2C[C@H]1O)C(C)(C)C
Ki [1]: 3.8 nM
EC50 [2]: 1100 nM
CC50 [3]: > 10000 nM

Structure (SMILES): COC(=O)N[C@H](C(=O)NN(Cc1cccc(-c2ccncc2)c1)C[C@@](O)(Cc1ccccc1)C(=O)N[C@H]1c2ccccc2C[C@H]1O)C(C)(C)C
Ki [1]: 93 nM
EC50 [2]: 2000 nM
CC50 [3]: > 10000 nM

Structure (SMILES): COC(=O)N[C@H](C(=O)NN(Cc1cccc(-c2ccccc2)c1)C[C@@](O)(Cc1ccccc1)C(=O)N[C@H]1c2ccccc2C[C@H]1O)C(C)(C)C
Ki [1]: 23 nM
EC50 [2]: > 10000 nM
CC50 [3]: > 10000 nM

Structure (SMILES): COC(=O)N[C@H](C(=O)NN(Cc1cccc(C#Cc2ccccc2)c1)C[C@@](O)(Cc1ccccc1)C(=O)N[C@H]1c2ccccc2C[C@H]1O)C(C)(C)C
Ki [1]: 23 nM
EC50 [2]: > 10000 nM
CC50 [3]: > 10000 nM

Structure (SMILES): COC(=O)N[C@H](C(=O)NN(Cc1ccc(C#Cc2ccccn2)cc1)C[C@@](O)(Cc1ccccc1)C(=O)N[C@H]1c2ccccc2C[C@H]1O)C(C)(C)C
Ki [1]: 9 nM
EC50 [2]: 1000 nM
CC50 [3]: 4900 nM

Structure (SMILES): COC(=O)N[C@H](C(=O)NN(Cc1ccc(C#Cc2ccccc2)cc1)C[C@@](O)(Cc1ccccc1)C(=O)N[C@H]1c2ccccc2C[C@H]1O)C(C)(C)C
Ki [1]: 15 nM
EC50 [2]: > 10000 nM
CC50 [3]: > 10000 nM
